# Results gathered from unrelated publications.
# Target: Vascular endothelial growth factor receptor 3 (FLT4, Homo sapiens, UniProt P35916)
Structure (SMILES),assay,setting,quantity,result
CN1CCN(C(=O)c2ccc(NC(=O)Nc3ccc(N(C)c4ccnc(Nc5ccc(CS(C)(=O)=O)cc5)n4)cc3)cc2)CC1,"binding, competition with immobilised ligand",1 µM,remaining binding,2%
O=C1C=C(Nc2ccc(OCc3cn(Cc4ccc(Br)cc4)nn3)cc2)C(=O)c2ccccc21,"enzyme activity, inhibitor, radiometric",10 µM,inhibition,26%
C=CC(=O)N1CCC([C@@H]2CCNc3c(C(N)=O)c(-c4ccc(Oc5ccccc5)cc4)nn32)CC1,cell-free assay,1 µM,inhibition,12%
C1=C/COCc2cc(ccc2OCCN2CCCC2)Nc2nccc(n2)-c2cccc(c2)COC/1,binding,0.1 µM,remaining binding,69%
COc1ccc2[nH]c3c4[nH]c5ccc(OC)cc5c4c4c(c3c2c1)C(=O)NC4=O,"binding, competition with immobilised ligand",1 µM,remaining binding,71%
CC#CC(=O)N1CCC[C@H]1c1nc(-c2ccc(C(=O)Nc3ccccn3)cc2)c2c(N)nccn12,"enzyme activity, inhibitor",1 µM,inhibition,0%
COc1ccc2oc(-c3ccc4nc(N)oc4c3)c/c(=N\c3ccccc3NC(=O)CCN)c2c1,binding,1 µM,remaining binding,105%
CCCCC(=O)Nc1ccc(-c2ccc3ncn(CCC)c(=O)c3c2)cn1,"binding, competition with immobilised ligand",0.5 µM,remaining binding,100%
